HIV Env fusion = HIV envelope-mediated fusion inhibition. inhibition, % at 12.3 µM. 360,000 tested, 1.1% active. HeLa-JRFL Env/CEM21 cell fusion, luciferase. AID 651610;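 active = mean replicate inhibition score of at least 50 and every replicate individually at or above 50; inconclusive = only one of the two criteria met; inactive = mean below 50 and not all replicates reaching 50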
Rtt109 Vps75 = inhibitors of Candida albicans Rtt109/Vps75 histone acetyltransferase | inhibition, % at 34.9 µM | Q5AAJ8 | AID 540336 | 330,000 tested, 0.16% active | purified Rtt109/Vps75, ThioGlo CoA-SH fluorescence, 4 h;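 active = inhibition of at least 50% in every replicate; inconclusive = best replicate reaches 50% inhibition but some replicates fall short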
Target sequence (Q5AAJ8 whole entry, looked up): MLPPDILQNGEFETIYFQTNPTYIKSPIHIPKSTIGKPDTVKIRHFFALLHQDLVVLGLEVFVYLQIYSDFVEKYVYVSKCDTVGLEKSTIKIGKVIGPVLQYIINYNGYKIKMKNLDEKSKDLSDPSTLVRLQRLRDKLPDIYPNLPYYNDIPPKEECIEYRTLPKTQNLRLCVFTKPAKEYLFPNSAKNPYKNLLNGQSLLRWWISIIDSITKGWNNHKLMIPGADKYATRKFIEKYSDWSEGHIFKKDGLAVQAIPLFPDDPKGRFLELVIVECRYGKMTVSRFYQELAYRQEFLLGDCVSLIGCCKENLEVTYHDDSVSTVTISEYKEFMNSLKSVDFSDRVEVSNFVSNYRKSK
SR-BI uptake up = SR-BI HDL lipid transfer activation; 320,000 tested, 0.096% active; activation, % at 12.5 µM; CHO ldlA[mSR-BI] cells, DiI-HDL uptake fluorescence, 3 h; 100 = double the neutral-control signal;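 active = mean replicate activation of at least 60% and every replicate at or above 60%; inconclusive = mean or all-replicate condition met, but not both; inactive = mean below 60% and not all replicates reaching 60%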
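System: LDL receptor-deficient CHO ldlA cells overexpressing murine SR-BI | Timing: 3 h uptake period with compound, 37 °C | Medium: HEPES-buffered (25 mM, pH 7.4) F12 plus 0.5% BSA | Dosing: Single-point compound dose | Signal: Bottom-read fluorescence, 550/595 nm | Read-out: Retained DiI signal reflecting DiI-HDL uptake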
SR-BI HDL uptake = blocks mouse SR-BI lipid uptake from DiI-HDL; Q61009; inhibition, % at 12.5 µM; ldlA[mSR-BI] CHO cells, DiI-HDL uptake fluorescence, 3 h; 320,000 tested, 0.96% active;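 active = mean replicate inhibition of at least 70% and a set share of replicates each scoring 70 or more; inconclusive = meets just one of the two criteria; inactive = fails both criteria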
PglD DTNB = blocks C. jejuni PglD acetyltransferase activity | purified PglD enzyme, DTNB colorimetric CoA detection | inhibition, % at 12.5 µM | 360,000 tested, 0.098% active | AID 602405; in the data active = inhibition above about 16%, passing the limit was not always enough; inconclusive = no clear call, values can overlap the other calls
N-glyco inh = N-linked glycosylation inhibition; reporter increase, % at 12.5 µM; 360,000 tested, 0.23% active; D54 ERlucT glycosylation luciferase reporter, 24 h; percent of 100 nM tunicamycin response; AID 588692;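 active = mean luciferase reporter signal, scaled so untreated is 0 and the glycosylation-blocking control 100, at or above a set limit in every replicate; inconclusive = mean reaches the limit but not every replicate does; inactive = mean below the limit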;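 also: luciferase carries N-glycosylation sites so blocking glycosylation raises the light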
Hits are given with their value; i = inactive; ? = inconclusive; nt = no result given; [ ] = remark or other dose. A selection: hits, their analogues and other compounds. The true share with any hit is near 1.9%.

SMILES	HIV Env fusion	Rtt109 Vps75	SR-BI uptake up	SR-BI HDL uptake	PglD DTNB	N-glyco inh
COCC#Cc1cnc2c(c1)C(=O)N([C@@H](C)CO)C[C@H](C)[C@H](CN(C)C(=O)c1cccc(F)c1)O2	i	nt	nt	nt	i	nt
C/C(=N/Nc1nc(-c2ccc(Cl)cc2)cs1)c1cccs1	i	i	i	79	i	i
COc1ccc(-c2cc(C(=O)NCC(c3ccccc3)N(C)C)c3ccccc3n2)cc1OC (centres undefined)	i	i	i	i	i	30
CC1(C)Cc2nc3sc(C(=O)NCCCO)c(N)c3cc2CO1	i	i	i	i	nt	i
COCCN=c1scc(-c2ccccc2)n1/N=C/c1c[nH]c2ccccc12	i	?	i	83	nt	i
C[C@H](CO)N1C[C@H](C)[C@H](CN(C)S(=O)(=O)c2ccc(F)cc2)Oc2ncc(C#Cc3ccc(F)cc3)cc2C1=O	i	nt	nt	nt	nt	nt
CC(=O)Nc1ccccc1OCC(=O)N(Cc1ccccc1)C(C)C	61	i	i	i	i	i
CC(C)c1nc2oc3c(NCCO)ncnc3c2c2c1COC(C)(C)C2	i	i	239	i	i	i
N#CCCN(C(=O)CN1CCN(S(=O)(=O)c2ccc(Cl)s2)CC1)c1ccc(F)cc1	62	i	i	i	i	i
COc1cc(C(=O)O[C@H]2CC(C)=CC[C@@]3(C)CC[C@@](O)(C(C)C)[C@H]23)ccc1O	88	i	nt	nt	i	i
C[C@@H]1CN([C@@H](C)CO)C(=O)c2cccc(NC(=O)Nc3ccc4c(c3)OCO4)c2O[C@H]1CN(C)Cc1ccccc1	i	nt	nt	nt	i	nt
CN(C)C(=O)[C@H]1[C@H](CO)[C@H]2Cn3c(ccc(-c4ccccc4F)c3=O)[C@@H]1N2C	nt	nt	nt	nt	i	nt
Cc1ccc(C(F)(F)F)cc1NC(N)=S	i	i	i	77	nt	i
CCCN1C[C@@H](C)[C@H](OC)CN(C)C(=O)c2cc(NC(=O)c3cnccn3)ccc2OC[C@H]1C	i	nt	nt	nt	i	nt
COc1ccc(CNc2c(C(=O)O)cnc3c2cnn3C)cc1	i	i	i	i	i	i
CC=Cc1ccc2n(c1=O)C[C@@H]1[C@@H](CO)[C@H](C(=O)NCC3CCCCC3)N(C(=O)CC)[C@H]21 (mixture of isomers)	nt	nt	nt	nt	i	nt
N#Cc1c(NC(=O)CN2CCN(C(=O)c3ccco3)CC2)sc2c1CCCCC2	i	i	i	83	i	i
Cc1ccc(S(=O)(=O)N2CCCCC2)cc1	i	i	i	i	i	i
O=C1c2cccc3cccc(c23)C(=O)N1CCN1CCN(C(=S)Nc2ccccc2)CC1	i	i	i	71.7	i	i
C[C@@]12C(=O)N(Cc3ccccc3)CC(=O)N1[C@H]1c3ccccc3OC[C@@H]1[C@@H]2c1ccccc1	104.1	i	i	i	i	i
Cn1c(=O)cc(SCC(=O)NCCC2=CCCCC2)c2ccc(Cl)cc21	nt	i	i	i	nt	i
CSCc1cc(N2CCOCC2)nc(SCc2ccc(Cl)c(Cl)c2)n1	62.8	i	i	i	i	i
C[C@H]1CN([C@@H](C)CO)C(=O)Cc2cc(NS(=O)(=O)c3cccs3)ccc2O[C@@H]1CN(C)Cc1ccc(C(F)(F)F)cc1	i	nt	nt	nt	i	nt
CCC(C)(C)NC(=O)C(c1sccc1C)N(Cc1ccco1)C(=O)c1csnn1 (centres undefined)	55.4	i	i	i	i	i
Cc1ccc(S(=O)(=O)N[C@@H]2C=C[C@H](CC(=O)N3CCC(Cc4ccccc4)CC3)O[C@H]2CO)cc1	i	nt	nt	nt	i	nt
COc1cc(-c2nc3cnccn3c2Nc2ccc(C)cc2)ccc1O	nt	i	i	i	i	26.1
O=C(NCC[C@@H]1CC[C@@H](NC(=O)C2CCCCC2)[C@H](CO)O1)Nc1ccc(Cl)cc1	i	nt	nt	nt	i	nt
CN(C(=O)c1ccc(NC(=O)Cc2ccc(NC(=O)C3CCCN(C(=O)CCc4ccccc4)C3)cc2)cc1)C1CC1 (centres undefined)	56	i	i	i	i	i
CCOc1ccc(NC(=O)CN(C)C(=O)c2cc([N+](=O)[O-])ccc2Sc2ccccc2)cc1OCC	nt	i	i	76.7	i	i
O=C(N/N=C/c1ccc([N+](=O)[O-])o1)c1cn(-c2ccccc2)nc1-c1ccccc1	i	i	i	84	nt	i
